ChEMBL document CHEMBL1153726, “Synthesis and anticancer activity of sclerophytin-inspired hydroisobenzofurans” (Bioorg Med Chem Lett, 2009)

How the values were obtained:
Format in all cases: functional
MDA-MB-435 = assay: Growth inhibition of human MDA-MB-435 cells at 1 nM after 96 hrs by MTT assay; set-up: scale not given: the % may be the effect or the level left
U-251 [1] = assay: Growth inhibition of human U251 cells at 1 nM after 96 hrs by MTT assay; set-up: scale not given: the % may be the effect or the level left
NCI-H460 = assay: Growth inhibition of human NCI-H460 cells at 1 nM after 96 hrs by MTT assay; set-up: scale not given: the % may be the effect or the level left
BT-549 [2] = assay: Growth inhibition of human BT549 cells at 10 uM after 96 hrs by MTT assay; set-up: scale not given: the % may be the effect or the level left
[3] = Growth inhibition of human Hs 578T cells at 10 uM after 96 hrs by MTT assay; set-up: scale not given: the % may be the effect or the level left
MCF7 [4] = assay: Growth inhibition of human MCF7 cells at 10 uM after 96 hrs by MTT assay; set-up: scale not given: the % may be the effect or the level left
A498 [5] = assay: Growth inhibition of human A498 cells at 10 uM after 96 hrs by MTT assay; set-up: scale not given: the % may be the effect or the level left
SK-MEL-2 = assay: Growth inhibition of human SK-MEL-2 cells at 10 uM after 96 hrs by MTT assay; set-up: scale not given: the % may be the effect or the level left
M14 = assay: Growth inhibition of human M14 cells at 10 uM after 96 hrs by MTT assay; set-up: scale not given: the % may be the effect or the level left
Malme-3M = assay: Growth inhibition of human MALME-3M cells at 10 uM after 96 hrs by MTT assay; set-up: scale not given: the % may be the effect or the level left
K562 = assay: Growth inhibition of human K562 cells at 10 uM after 96 hrs by MTT assay; set-up: scale not given: the % may be the effect or the level left
SF-268 = assay: Growth inhibition of human SF268 cells at 10 nM after 96 hrs by MTT assay; set-up: scale not given: the % may be the effect or the level left
SW-620 = assay: Growth inhibition of human SW620 cells after 96 hrs by MTT assay; conditions: SW-620, 96 h
Outline: (§1)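 Tested in the NCI 60-cell-line panel in five-dose format; GI50 and LC50 values reported for each cell line.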

786-0 [6] = assay: Growth inhibition of human 786-0 cells after 96 hrs by MTT assay; conditions: 786-0, 96 h
UO-31 = assay: Growth inhibition of human UO31 cells after 96 hrs by MTT assay; conditions: UO-31, 96 h; outline: as §1
PC-3 = assay: Growth inhibition of human PC3 cells after 96 hrs by MTT assay; conditions: PC-3, 96 h; outline: as §1
COLO 205 = assay: Growth inhibition of human COLO205 cells after 96 hrs by MTT assay; conditions: COLO 205, 96 h
NCI-H522 = assay: Growth inhibition of human NCI-H522 cells after 96 hrs by MTT assay; conditions: NCI-H522, 96 h
Outline: (§2)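 Run in the NCI 60 human tumour cell line panel as a five-dose assay. GI50 and LC50 were reported for each cell line.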

NCI-H226 = assay: Growth inhibition of human NCI-H226 cells after 96 hrs by MTT assay; conditions: NCI-H226, 96 h; outline: as §2
A498 [7] = assay: Growth inhibition of human A498 cells at 1 uM after 96 hrs by MTT assay; set-up: scale not given: the % may be the effect or the level left
NCI/ADR-RES [8] = assay: Growth inhibition of human NCI/ADR-RES cells at 1 uM after 96 hrs by MTT assay; set-up: scale not given: the % may be the effect or the level left
T47D = assay: Growth inhibition of human T47D cells at 100 nM after 96 hrs by MTT assay; set-up: scale not given: the % may be the effect or the level left
BT-549 [9] = assay: Growth inhibition of human BT549 cells at 100 nM after 96 hrs by MTT assay; set-up: scale not given: the % may be the effect or the level left
MCF7 [10] = assay: Growth inhibition of human MCF7 cells at 100 nM after 96 hrs by MTT assay; set-up: scale not given: the % may be the effect or the level left
DU-145 = assay: Growth inhibition of human DU145 cells at 100 nM after 96 hrs by MTT assay; set-up: scale not given: the % may be the effect or the level left
TK-10 = assay: Growth inhibition of human TK10 cells at 100 nM after 96 hrs by MTT assay; set-up: scale not given: the % may be the effect or the level left
ACHN = assay: Growth inhibition of human ACHN cells at 100 nM after 96 hrs by MTT assay; set-up: scale not given: the % may be the effect or the level left
786-0 [11] = assay: Growth inhibition of human 786-0 cells at 100 nM after 96 hrs by MTT assay; set-up: scale not given: the % may be the effect or the level left
OVCAR-3 [12] = assay: Growth inhibition of human OVCAR-3 cells at 100 nM after 96 hrs by MTT assay; set-up: scale not given: the % may be the effect or the level left
SK-MEL-28 = assay: Growth inhibition of human SK-MEL-28 cells at 100 nM after 96 hrs by MTT assay; set-up: scale not given: the % may be the effect or the level left
HT-29 = assay: Growth inhibition of human HT-29 cells at 100 nM after 96 hrs by MTT assay; set-up: scale not given: the % may be the effect or the level left
NCI/ADR-RES [13] = assay: Growth inhibition of human NCI/ADR-RES cells at 10 nM after 96 hrs by MTT assay; set-up: scale not given: the % may be the effect or the level left
OVCAR-4 = assay: Growth inhibition of human OVCAR4 cells at 10 nM after 96 hrs by MTT assay; set-up: scale not given: the % may be the effect or the level left
OVCAR-3 [14] = assay: Growth inhibition of human OVCAR-3 cells at 10 nM after 96 hrs by MTT assay; set-up: scale not given: the % may be the effect or the level left
SNB-19 = assay: Growth inhibition of human SNB19 cells at 10 nM after 96 hrs by MTT assay; set-up: scale not given: the % may be the effect or the level left
OVCAR-3 [15] = assay: Growth inhibition of human OVCAR-3 cells at 1 uM after 96 hrs by MTT assay; set-up: scale not given: the % may be the effect or the level left
UACC-257 = assay: Growth inhibition of human UACC257 cells at 1 uM after 96 hrs by MTT assay; set-up: scale not given: the % may be the effect or the level left
U-251 [16] = assay: Growth inhibition of human U251 cells at 1 uM after 96 hrs by MTT assay; set-up: scale not given: the % may be the effect or the level left
KM12 = assay: Growth inhibition of human KM12 cells at 1 uM after 96 hrs by MTT assay; set-up: scale not given: the % may be the effect or the level left
HCC 2998 = assay: Growth inhibition of human HCC2998 cells at 1 uM after 96 hrs by MTT assay; set-up: scale not given: the % may be the effect or the level left
HOP-62 = assay: Growth inhibition of human HOP62 cells at 1 uM after 96 hrs by MTT assay; set-up: scale not given: the % may be the effect or the level left
[17] = read-out: LC50 (the source's name)
[18] = read-out: Log10GI50 (converted)
[19] = read-out: Log10LC50 (converted)

C=C(C)[C@H]1CC=C(C)C2=CO[C@@H](c3ccccc3F)[C@@H]21
Activity (MDA-MB-435): 92% | Activity (U-251 [1]): 98% | Activity (NCI-H460): 97% | Activity (BT-549 [2]): 112.93% | Activity [3]: 95.86% | Activity (MCF7 [4]): 93.7% | Activity (A498 [5]): 104.48% | Activity (SK-MEL-2): 71.47% | Activity (M14): 102.54% | Activity (Malme-3M): 101.14% | Activity (K562): 67.84% | Activity (SF-268): 94% | GI50 (SW-620; read-out: GI50): 4.49 µM | CC50 (SW-620; [17]): 43.4 µM | GI50 (SW-620; [18]): 4.47 µM | CC50 (SW-620; [19]): 43.7 µM | TGI (SW-620; read-out: Log10TGI (converted)): 15.8 µM | TGI (SW-620; read-out: TGI): 15.9 µM | GI50 (786-0 [6]; read-out: GI50): 8.73 µM | CC50 (786-0 [6]; [17]): 48.1 µM | GI50 (786-0 [6]; [18]): 8.71 µM | CC50 (786-0 [6]; [19]): 47.9 µM | TGI (786-0 [6]; read-out: Log10TGI (converted)): 21.4 µM | TGI (786-0 [6]; read-out: TGI): 21.5 µM | GI50 (UO-31; read-out: GI50): 6.32 µM | CC50 (UO-31; [17]): 49.2 µM | GI50 (UO-31; [18]): 6.31 µM | CC50 (UO-31; [19]): 49 µM | TGI (UO-31; read-out: Log10TGI (converted)): 20.9 µM | TGI (UO-31; read-out: TGI): 20.8 µM | GI50 (PC-3; read-out: GI50): 2.49 µM | CC50 (PC-3; [17]): 57.2 µM | GI50 (PC-3; [18]): 2.51 µM | CC50 (PC-3; [19]): 57.5 µM | TGI (PC-3; read-out: Log10TGI (converted)): 16.6 µM | TGI (PC-3; read-out: TGI): 16.5 µM | GI50 (COLO 205; read-out: GI50): 9.77 µM | CC50 (COLO 205; [17]): 46.3 µM | GI50 (COLO 205; [18]): 9.77 µM | CC50 (COLO 205; [19]): 46.8 µM | TGI (COLO 205; read-out: Log10TGI (converted)): 21.4 µM | TGI (COLO 205; read-out: TGI): 21.5 µM | GI50 (NCI-H522; read-out: GI50): 3.13 µM | CC50 (NCI-H522; [17]): 45.5 µM | GI50 (NCI-H522; [18]): 3.16 µM | CC50 (NCI-H522; [19]): 45.7 µM | TGI (NCI-H522; read-out: Log10TGI (converted)): 17.4 µM | TGI (NCI-H522; read-out: TGI): 17.4 µM | GI50 (NCI-H226; read-out: GI50): 3.82 µM | CC50 (NCI-H226; [17]): 50.6 µM | GI50 (NCI-H226; [18]): 3.8 µM | CC50 (NCI-H226; [19]): 50.1 µM | TGI (NCI-H226; read-out: Log10TGI (converted)): 19.1 µM | TGI (NCI-H226; read-out: TGI): 18.9 µM | Activity (A498 [7]): -16% | Activity (NCI/ADR-RES [8]): 26% | Activity (T47D): 76% | Activity (BT-549 [9]): 67% | Activity (MCF7 [10]): 83% | Activity (DU-145): 87% | Activity (TK-10): 92% | Activity (ACHN): 97% | Activity (786-0 [11]): 89% | Activity (OVCAR-3 [12]): 90% | Activity (SK-MEL-28): 93% | Activity (HT-29): 82% | Activity (NCI/ADR-RES [13]): 97% | Activity (OVCAR-4): 86% | Activity (OVCAR-3 [14]): 88% | Activity (SNB-19): 89% | Activity (OVCAR-3 [15]): 12% | Activity (UACC-257): 44% | Activity (U-251 [16]): 18% | Activity (KM12): 24% | Activity (HCC 2998): 39% | Activity (HOP-62): 51%
